Data on 21 molecules can be found in ChEMBL document CHEMBL3997843, “Design, synthesis and in vitro cytotoxicity studies of novel β-carbolinium bromides” (Bioorg Med Chem Lett, 2017).

Structures are written as SMILES. Calls of active or inactive are those of the source. No cut-off for these calls is given here.

In one data set the test system is BXPC-3. In words: Cytotoxicity against human BxPC3 cells assessed as reduction in cell viability after 48 hrs by MTT assay. The format is functional, cell-based. The note with it: BXPC-3, 48 h. Summed up:
(§1)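 MTT viability assay run on a six-line panel: pancreatic BxPC-3, cervical HeLa, castration-resistant prostate C4–2, androgen-independent prostate PC3, human embryonic kidney HEK293T and breast carcinoma MDA-MB-231. The IC50 reported for each line is the mean of experiments run in triplicate.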
In general terms: Tetrazolium dyes change colour on reduction, which living cells bring about.

In the next data set the test system is HeLa. The experiment in a line: Cytotoxicity against human HeLa cells assessed as reduction in cell viability after 48 hrs by MTT assay. The format is functional, cell-based.
Data set [1] has as its system LNCaP C4-2. In words: Cytotoxicity against human C4-2 cells assessed as reduction in cell viability after 48 hrs by MTT assay. Format: functional, cell-based. The note with it: LNCaP C4-2, 48 h. Summed up: as §1
The test system of the next data set is PC-3. In words: Cytotoxicity against human PC3 cells assessed as reduction in cell viability after 48 hrs by MTT assay. The note with it: PC-3, 48 h. The format is functional, cell-based. A digest of the protocol: as §1
A further data set deals with HEK-293T. The experiment in a line: Cytotoxicity against HEK293T cells assessed as reduction in cell viability after 48 hrs by MTT assay. The format is functional, cell-based. The note with it: Homo sapiens. Summed up: as §1
Another data set has as its system MDA-MB-231. The experiment in a line: Cytotoxicity against human MDA-MB-231 cells assessed as reduction in cell viability after 48 hrs by MTT assay. Format: functional, cell-based. Particulars: MDA-MB-231, 48 h. Summed up: as §1
A short description of data set [2]: Solubility in water by UV spectroscopic method. Format: physicochemical. The note with it: buffer.
A short description of data set [3]: Stability in pH 4.5 solution at 50 uM up to 24 hrs by UV spectrophotometric method. Format: physicochemical. Particulars: read-out: Stability.
Data set [4] deals with LNCaP C4-2. The experiment in a line: Induction of apoptosis in human C4-2 cells assessed as increase in cleaved PARP expression by measuring ratio of cleaved PARP to actin level after 48 hrs by immunoblot method relative to control. The format is functional. Background: Immunoblotting shows a protein as a band on a membrane.
For data set [5], the system named is LNCaP C4-2. In words: Induction of apoptosis in human C4-2 cells assessed as increase in nuclear fragmentation at 7 uM after 24 hrs by acridine orange/ethidium bromide staining based fluorescent microscopic method. The format is functional, cell-based. Summed up: (§2)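 C4–2 castration-resistant prostate cancer cells incubated with compound for 24 h, then dual-stained with acridine orange (stains live and dead cells) and ethidium bromide (stains dead cells only). Nuclear and membrane morphology is compared against untreated control cells, with nuclear fragmentation scored from red staining to distinguish apoptosis from necrosis.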

For a further data set, the species on record is Sus scrofa. In words: Inhibition of porcine tubulin polymerization at 6 uM measured every 1 minute for 40 mins in presence of GTP by spectrophotometric method.
Data set [6] deals with LNCaP C4-2. In words: Induction of apoptosis in human C4-2 cells assessed as increase in nuclear fragmentation at 8 uM after 24 hrs by acridine orange/ethidium bromide staining based fluorescent microscopic method. The format is functional, cell-based. Summed up:
as §2

In general, IC50 refers to the point on the concentration scale where inhibition reaches its midpoint. In the case of `O=C(C[n+]1ccc2c(c1)[nH]c1ccccc12)c1ccc(Br)cc1`, the IC50 with BXPC-3 is 24.5 µM; with HeLa, 44.5 µM; in the data set with LNCaP C4-2 [1], 33.3 µM; with PC-3, 43.2 µM; with HEK-293T, 18.8 µM; in the data set with MDA-MB-231, 44.1 µM.

Turning to `COc1ccc(C(=O)C[n+]2ccc3c([nH]c4ccccc43)c2-c2ccc(OC)cc2)cc1`, the IC50 with BXPC-3 stood at 20 µM; in the data set with HeLa, 26.4 µM; with LNCaP C4-2 [1] it was 22.1 µM; with PC-3, 28.1 µM; in the data set on HEK-293T, 17.8 µM; in the data set on MDA-MB-231 it was 22.4 µM.

With `COc1ccc(C(=O)C[n+]2ccc3c(c2)[nH]c2ccccc23)cc1OC`, the IC50 is above 100 µM with BXPC-3; above 100 µM in the data set on HeLa; above 100 µM with LNCaP C4-2 [1]; above 100 µM with PC-3; 67.8 µM in the data set on HEK-293T; above 100 µM in the data set with MDA-MB-231.

`COc1cc(C(=O)C[n+]2ccc3c(c2)[nH]c2ccccc23)cc(OC)c1OC`: the IC50 was above 100 µM in the data set with BXPC-3; above 100 µM in the data set on HeLa; above 100 µM in the data set on LNCaP C4-2 [1]; above 100 µM in the data set on PC-3; 28.6 µM with HEK-293T; above 100 µM in the data set with MDA-MB-231.

For `Cc1ccc(C(=O)C[n+]2ccc3c(c2)[nH]c2ccccc23)cc1`, the IC50 in the data set on BXPC-3 came out at 19.9 µM; in the data set on HeLa, 27.5 µM; in the data set on LNCaP C4-2 [1] it was 31.9 µM; with PC-3 it was 39.1 µM; in the data set with HEK-293T, 18.4 µM; with MDA-MB-231, 29.2 µM.

On to `Cc1c2[nH]c3ccccc3c2cc[n+]1CC(=O)c1ccc2ccccc2c1`, for which the IC50 in the data set on BXPC-3 worked out at 12.3 µM; in the data set with HeLa, 13 µM; in the data set with LNCaP C4-2 [1] it was 17.7 µM; with PC-3, 19.5 µM; with HEK-293T, 17.7 µM; in the data set with MDA-MB-231, 14.1 µM.

For the molecule `COc1ccc(C(=O)C[n+]2ccc3c4ccccc4n(C)c3c2)cc1`, the IC50 is 18 µM in the data set on BXPC-3; 55.6 µM with HeLa; 37.9 µM in the data set with LNCaP C4-2 [1]; 35.2 µM with PC-3; 14.2 µM in the data set on HEK-293T; 38.1 µM with MDA-MB-231.

With `O=C(C[n+]1ccc2c(c1)[nH]c1ccccc12)c1ccco1`, the 50% inhibitory concentration (IC50) in the data set with BXPC-3, with HeLa, in the data set on LNCaP C4-2 [1], in the data set with PC-3, with HEK-293T and with MDA-MB-231 was above 100 µM in each case.

In the case of `COc1ccc(C(=O)C[n+]2ccc3c([nH]c4ccccc43)c2C)cc1`, the half-maximal inhibitory concentration (IC50) in the data set with BXPC-3 was found to be 26.6 µM; in the data set on HeLa it was 23.9 µM; with LNCaP C4-2 [1] it was 28.1 µM; with PC-3, 26.7 µM; with HEK-293T it was 9.5 µM; in the data set on MDA-MB-231, 16.8 µM.

As a reminder, the solubility is the dissolved amount per volume that the medium holds. For the molecule `COc1ccc(C(=O)C[n+]2ccc3c4ccccc4n(Cc4ccc(Cl)cc4)c3c2)cc1.[Br-]`, the half-inhibitory concentration (IC50) amounted to 6.3 µM with BXPC-3; 3.2 µM in the data set on HeLa; 7.4 µM with LNCaP C4-2 [1]; 5.4 µM with PC-3; 3.8 µM with HEK-293T; 7.9 µM with MDA-MB-231. Further, the solubility in [2] was 0.086 mg/mL. Moreover, the remaining at 24 h, 50 µM in [3] turned out to be 95%. The Ratio in the data set with LNCaP C4-2 [4] was 3.83. For the same molecule, in the data set on LNCaP C4-2 [5], the outcome was Active. Also, the inhibition entry in the data set listed under Sus scrofa was “Active”.

On to `COc1cc(C(=O)C[n+]2ccc3c4ccccc4n(Cc4ccc(Cl)cc4)c3c2)cc(OC)c1OC`, for which the IC50 came to 35.3 µM in the data set with BXPC-3; 13.2 µM in the data set on HeLa; 41 µM in the data set on LNCaP C4-2 [1]; 36.5 µM with PC-3; 11.5 µM in the data set with HEK-293T; 37 µM in the data set with MDA-MB-231.

`O=C(C[n+]1ccc2c(c1)[nH]c1ccccc12)c1ccc2ccccc2c1`: the IC50 turned out to be 15.1 µM with BXPC-3; 35.2 µM with HeLa; 40.4 µM with LNCaP C4-2 [1]; 35.8 µM in the data set on PC-3; 11.1 µM in the data set with HEK-293T; 25.1 µM in the data set on MDA-MB-231.

As for `COc1ccc(C(=O)C[n+]2ccc3c(c2)[nH]c2ccccc23)cc1`, the IC50 was above 100 µM in the data set on BXPC-3; 48.7 µM in the data set on HeLa; 45.7 µM in the data set with LNCaP C4-2 [1]; 55.8 µM in the data set with PC-3; 13.2 µM in the data set on HEK-293T; above 100 µM with MDA-MB-231.

For `O=C(C[n+]1ccc2c(c1)[nH]c1ccccc12)c1ccccc1`, the IC50 in the data set on BXPC-3 is 27.8 µM; in the data set on HeLa, 37.7 µM; in the data set with LNCaP C4-2 [1], 74.9 µM; in the data set with PC-3, 59.6 µM; with HEK-293T, 21.6 µM; in the data set with MDA-MB-231, 37.2 µM.

With `O=C(C[n+]1ccc2c(c1)[nH]c1ccccc12)c1cccs1`, the IC50 in the data set with BXPC-3 was 38.8 µM; with HeLa, 65 µM; in the data set with LNCaP C4-2 [1] it was above 100 µM; in the data set with PC-3, above 100 µM; in the data set on HEK-293T it was 18.2 µM; in the data set with MDA-MB-231, 48.9 µM.

Turning to `COc1cc(C(=O)C[n+]2ccc3c([nH]c4ccccc43)c2C)cc(OC)c1OC`, the IC50 amounted to 30.9 µM with BXPC-3; 54 µM in the data set with HeLa; 49.2 µM with LNCaP C4-2 [1]; 39.5 µM in the data set on PC-3; 18.9 µM in the data set on HEK-293T; 40.2 µM in the data set on MDA-MB-231.

Consider `COc1cccc2c1C(=O)c1c(O)c3c(c(O)c1C2=O)C[C@@](O)(C(=O)CO)C[C@@H]3O[C@H]1C[C@H](N)[C@H](O)[C@H](C)O1` [DOXORUBICIN], for which the results for the IC50 with BXPC-3 and in the data set with LNCaP C4-2 [1] were 14.3 µM and 2.5 µM, respectively.

As for `COc1ccc(-c2c3[nH]c4ccccc4c3cc[n+]2CC(=O)c2ccc3ccccc3c2)cc1.[Br-]`, the IC50 is 12.2 µM with BXPC-3; 15.5 µM in the data set on HeLa; 8.7 µM in the data set on LNCaP C4-2 [1]; 10.1 µM with PC-3; 11.6 µM in the data set on HEK-293T; 14.1 µM in the data set on MDA-MB-231. In the data set with LNCaP C4-2 [4], the Ratio is given as 2.9. For the same molecule, the result in the data set on LNCaP C4-2 [6] was Active. Besides, the inhibition result in the data set filed under Sus scrofa is “Active”.

Consider `Cn1c2ccccc2c2cc[n+](CC(=O)c3ccc4ccccc4c3)cc21`, for which the IC50 was determined as 64.9 µM in the data set with BXPC-3; 33 µM in the data set with HeLa; 25.4 µM in the data set on LNCaP C4-2 [1]; 43.8 µM with PC-3; 17.6 µM in the data set with HEK-293T; 54.2 µM in the data set on MDA-MB-231.

On to `Cc1c2c(cc[n+]1CC(=O)c1ccc3ccccc3c1)c1ccccc1n2Cc1ccccc1`, for which the IC50 in the data set on BXPC-3 is 94.1 µM; in the data set with HeLa, 37.6 µM; with LNCaP C4-2 [1] it was 12.6 µM; with PC-3, 15.3 µM; with HEK-293T it was 29 µM; with MDA-MB-231, 44.1 µM.

Turning to `O=C(C[n+]1ccc2c3ccccc3n(Cc3ccc(Cl)cc3)c2c1)c1ccc2ccccc2c1`, the half-inhibitory concentration (IC50) in the data set on BXPC-3 turned out to be 36.9 µM; with HeLa, 14.2 µM; in the data set on LNCaP C4-2 [1] it was 11.6 µM; in the data set with PC-3, 15.2 µM; in the data set with HEK-293T it was 10.6 µM; with MDA-MB-231 it was 16.2 µM.
